Holding throughout (assay type): cell-based
In assay [1] the target is T1, Beta-secretase 1 (Homo sapiens, UniProt P56817). Put plainly: Inhibition of BACE1 in human SH-SY5Y cells harboring wild type APP695 assessed as reduction in amyloid beta (1 to 40) level after 24 hrs by ELISA method. Summed up:
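Aβ1-40 and Aβ1-42 levels were measured by ELISA in APPwt-expressing SH-SY5Y cells after compound treatment.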
A general note: An ELISA detects its analyte on a solid surface through an enzyme-linked reagent.

Assay [2] addresses T1, Beta-secretase 1. Briefly: Inhibition of BACE1 in human SH-SY5Y cells harboring wild type APP695 assessed as increase in alphaCTF level at 3 uM by Western blot method relative to chloroquine. Summed up: (§1)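 APP C-terminal fragments (αCTFs and AICD) were detected by Western blot and scored as band intensity. Compounds were tested at 1, 3 and 10 µM.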
For orientation: A western blot detects proteins with antibodies after separation by electrophoresis.

The target of assay [3] is T1, Beta-secretase 1. Put plainly: Inhibition of BACE1 in human SH-SY5Y cells harboring wild type APP695 assessed as increase in AICD level at 3 uM by Western blot method relative to chloroquine. The gist of the method:
as §1

The target of assay [4] is T1, Beta-secretase 1. Briefly: Inhibition of BACE1 in human SH-SY5Y cells harboring wild type APP695 assessed as increase in AICD level at 3 uM by Western blot method relative to untreated control. Summed up:
as §1

Assay [5] concerns the target T1, Beta-secretase 1. Briefly: Inhibition of BACE1 in human SH-SY5Y cells harboring wild type APP695 assessed as increase in alphaCTF level at 3 uM by Western blot method relative to untreated control. The gist of the method:
as §1

As usually defined, the IC50 is the concentration at which inhibition is half-maximal.

T1 sequence (P56817 whole entry): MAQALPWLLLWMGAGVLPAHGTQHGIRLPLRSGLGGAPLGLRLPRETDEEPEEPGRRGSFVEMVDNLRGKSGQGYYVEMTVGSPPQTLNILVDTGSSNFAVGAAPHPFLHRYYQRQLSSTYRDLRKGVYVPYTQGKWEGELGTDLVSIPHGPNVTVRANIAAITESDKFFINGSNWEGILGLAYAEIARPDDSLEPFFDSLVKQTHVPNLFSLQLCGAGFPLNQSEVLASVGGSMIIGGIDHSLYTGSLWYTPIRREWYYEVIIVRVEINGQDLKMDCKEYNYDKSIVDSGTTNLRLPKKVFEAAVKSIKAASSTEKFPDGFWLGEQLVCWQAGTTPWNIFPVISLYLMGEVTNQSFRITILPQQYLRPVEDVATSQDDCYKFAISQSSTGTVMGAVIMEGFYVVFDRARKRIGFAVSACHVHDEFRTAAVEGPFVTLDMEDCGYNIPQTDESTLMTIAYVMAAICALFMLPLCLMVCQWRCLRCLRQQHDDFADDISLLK

`CN(C)Cc1ccccc1-c1ccc(NCCN2CCCCC2)c(OCCN2CCCCC2)c1`: at Beta-secretase 1 [1], the IC50 is 1.4 µM. Besides, the fold change (FC) at Beta-secretase 1 [2] came to 5; at Beta-secretase 1 [3] it was 4.8.
Regarding `CN(C)Cc1ccccc1-c1ccc(NCCN2CCCCC2)c(OCCCCN2CCCCC2)c1`, the fold change (FC) on Beta-secretase 1 [2] came out at 4.4; on Beta-secretase 1 [3], 4.8.
`Oc1c(CN2CCCC2)cc(Nc2ccnc3cc(Cl)ccc23)cc1CN1CCCC1`: at Beta-secretase 1 [1], the IC50 was 5.1 µM. The fold change (FC) at Beta-secretase 1 [2] was determined as 2.1; at Beta-secretase 1 [3], 2.5.
As for `c1ccc(-c2ccc(NCCCN3CCCCC3)c(OCCN3CCCCC3)c2)cc1`, the IC50 at Beta-secretase 1 [1] was 5.2 µM. Further, the values for the fold change (FC) on Beta-secretase 1 [2] and on Beta-secretase 1 [3] were 2.4 and 2.1, respectively.
The corresponding values for `CN(C)Cc1ccccc1-c1ccc(NCCCN2CCCCC2)cc1` are 3.9 µM, 0.9 and 0.8.
Take `c1cc(-c2ccc(NCCCN3CCCCC3)c(OCCN3CCCCC3)c2)ccc1CN1CCCCC1`: the IC50 on Beta-secretase 1 [1] turned out to be 2.1 µM. The fold change (FC) at Beta-secretase 1 [2] worked out at 2.6; on Beta-secretase 1 [3], 2.5.
Take `CC(C)CN(CCCN1CCN(CCCNc2nc3ccccc3[nH]2)CC1)CC(C)C`: the 50% inhibitory concentration (IC50) on Beta-secretase 1 [1] was 1.7 µM. Moreover, the fold change (FC) on Beta-secretase 1 [2] turned out to be 1.3; at Beta-secretase 1 [3], 1.8.
For `c1ccc(-c2cccc(OCCN3CCCCC3)c2)cc1` the same measures were 9.1 µM, 0.1 and 0.2.
In the case of `c1cc(CN2CCCCC2)cc(-c2ccc(NCCCN3CCCCC3)c(OCCN3CCCCC3)c2)c1`, the IC50 on Beta-secretase 1 [1] worked out at 4.3 µM. The results for the fold change (FC) at Beta-secretase 1 [2] and on Beta-secretase 1 [3] were 3.3 and 2.6, respectively.
As for `CN(C)Cc1ccc(-c2ccc(NCCCN3CCCCC3)c(OCCN3CCCCC3)c2)cc1`, the IC50 on Beta-secretase 1 [1] is 1.5 µM. Besides, the fold change (FC) at Beta-secretase 1 [2] was found to be 2.1; at Beta-secretase 1 [3], 2.5.
In the case of `c1ccc(-c2ccc(NCCCN3CCCCC3)c(OCCN3CCCCC3)c2)c(CN2CCCCC2)c1`, the IC50 at Beta-secretase 1 [1] was determined as 2.6 µM. The fold change (FC) on Beta-secretase 1 [2] came out at 4.3; at Beta-secretase 1 [3] it was 2.7.
On to `CN(C)Cc1ccccc1-c1ccc(NCCCCN2CCCCC2)c(OCCN2CCCCC2)c1`, for which, on Beta-secretase 1 [1], the IC50 is 1.7 µM. Also, the results for the fold change (FC) at Beta-secretase 1 [2] and at Beta-secretase 1 [3] were 4.2 and 3, respectively.
Regarding `CN1CCN(Cc2ccccc2-c2ccc(NCCCN3CCCCC3)c(OCCN3CCCCC3)c2)CC1`, the IC50 on Beta-secretase 1 [1] was determined as 2.6 µM. Moreover, the fold change (FC) turned out to be 5.1 at Beta-secretase 1 [2] and 3.7 on Beta-secretase 1 [3].
As to `CN(C)Cc1ccccc1-c1cccc(OCCN2CCCCC2)c1`, the IC50 at Beta-secretase 1 [1] came to 1.5 µM. Also, the results for the fold change (FC) at Beta-secretase 1 [2] and on Beta-secretase 1 [3] were 0.6 and 0.7, respectively.
Turning to `CN(C)Cc1ccccc1-c1ccc(NCCN2CCCCC2)c(OCCCN2CCCCC2)c1`, at Beta-secretase 1 [1], the IC50 is 2 µM. Further, the fold change (FC) at Beta-secretase 1 [2] turned out to be 4.5; on Beta-secretase 1 [3] it was 3.4.
For `c1ccc(-c2ccc(NCCCN3CCCCC3)c(OCCN3CCCCC3)c2)c(CN2CCOCC2)c1` the same measures were 2.8 µM, 3.1 and 1.7.
For the compound `CN(C)Cc1ccccc1-c1ccc(NCCCN2CCCCC2)c(OCCCN2CCCCC2)c1`, the half-maximal inhibitory concentration (IC50) at Beta-secretase 1 [1] came to 2.1 µM. The fold change (FC) stood at 4.5 on Beta-secretase 1 [2], 30 on Beta-secretase 1 [4], 5.1 on Beta-secretase 1 [3] and 50 at Beta-secretase 1 [5].
With `CN(C)Cc1ccn(-c2ccc(NCCCN3CCCCC3)c(OCCN3CCCCC3)c2)c1`, the IC50 on Beta-secretase 1 [1] was found to be 5 µM. Also, the fold change (FC) at Beta-secretase 1 [2] was 3.6; on Beta-secretase 1 [3], 2.

The record behind these values is ChEMBL document CHEMBL4257565, “A phenotypic approach to the discovery of compounds that promote non-amyloidogenic processing of the amyloid precursor protein: Toward a new profile of indirect β-secretase inhibitors” (Eur J Med Chem, 2018).
